Measurements from different studies.
Each line is one published result; the experiments were not run side by side.
MTNR1A: Melatonin receptor type 1A (MTNR1A, Homo sapiens, UniProt P48039)

Cc1ccccc1N(C)C(=O)Oc1nsnc1N1CCCCC1 — inhibition (Fatty-acid amide hydrolase 1 (FAAH, Homo sapiens, UniProt O00519); enzyme activity, inhibitor; 10 µM, cell membranes): 40%
C#Cc1n[nH]c2c(-c3cn(C(C)c4ccccn4)c(=O)[nH]c3=O)cc(F)cc12 (stereo not drawn) — inhibition (Myotonin-protein kinase (DMPK, Homo sapiens, UniProt Q09013); enzyme activity, inhibitor; 1 µM): 1.2%
Cc1nn(C)cc1-c1nc2c(N3CCN(Cc4ccc(Cl)cc4)CC3)c(Cl)cnc2[nH]1 — remaining binding (Receptor-type tyrosine-protein kinase FLT3 (FLT3, Homo sapiens, UniProt P36888, K663Q); binding, competition with immobilised ligand; 1 µM): 0.8%
CCN(CC)CCCC[C@H](NC(=O)[C@H](CC(C)C)NC(=O)[C@H](C)NC(=O)[C@H](Cc1ccccc1)NC(=O)c1ccc(C(C)(C)C)cc1)C(=O)N[C@@H](CO)C(=O)OC — ΔTm (BRWD3 (Homo sapiens, UniProt Q6RI45); thermal stability, DSF; 25 µM): -0.57 °C
Nc1ncc(-c2nc(N3CCOCC3)nc(N3CCOCC3)n2)c(C(F)F)n1 — remaining binding (Aurora kinase A (AURKA, Homo sapiens, UniProt O14965); binding, competition with immobilised ligand; 10 µM): 52%
COc1ccc2cccc(C(CO)CNC(=O)CF)c2c1 (stereo not drawn) — Emax (MTNR1A; β-arrestin recruitment, agonist; CHO-K1; 90 min): 101%
COc1ncccc1-c1cnn2ccc(N3CCN(C(=O)OC(C)C)CC3)nc12 — remaining binding (Activin receptor type-2B (ACVR2B, Homo sapiens, UniProt Q13705); binding, competition with immobilised ligand; 1 µM): 69%
COc1ccc2[nH]cc(CCNC(=O)CI)c2c1 — Emax (MTNR1A; β-arrestin recruitment, agonist; CHO-K1; 90 min): 92%
COCc1c(-c2cc3cc(C)cc(OC)c3s2)c2c(N)ncnn2c1CN1CCNC(=O)C1 — inhibition (5-hydroxytryptamine receptor 2C (HTR2C, Homo sapiens, UniProt P28335); ligand displacement, radioligand; 10 µM): 30%
